Results on three compounds are retold here after ChEMBL document CHEMBL1933017, “Synthesis and biological evaluation of some thiazolidinones as antimicrobial agents” (2012).

Assay [1] has as its system Bacillus cereus. Briefly: Antibacterial activity against Bacillus cereus after 24 hrs by agar streak dilution method. In kind it is functional. Put shortly:
(§1)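 MIC by agar streak dilution. Graded amounts of DMSO stock (100 μg/mL) were mixed into molten sterile nutrient agar and poured 4–5 mm deep. Serial concentrations spanned 3.12–100 µg/mL. Plates were inoculated with about 10⁵ CFU/mL of bacterial suspension and incubated at (37 ± 1) °C for 24 h. Each value is the mean of three independent experiments.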

In assay [2] the test system is Shigella flexneri. Briefly: Antibacterial activity against Shigella flexneri after 24 hrs by agar streak dilution method. In kind it is functional. Put shortly:
as §1

Assay [3] relates to Aspergillus clavatus. Briefly: Antifungal activity against Aspergillus clavatus after 48 hrs by agar streak dilution method. In kind it is functional. Put shortly: (§2)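 Fungal MIC by agar streak dilution on Sabouraud dextrose agar, poured 4–5 mm deep. Compound from a DMSO stock (100 μg/mL) was incorporated at serial concentrations of 3.12–100 µg/mL. Plates were inoculated with about 10⁵ CFU/mL of suspension and incubated at (37 ± 1) °C for 48 h. Each value is the mean of three independent experiments.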

The test system of assay [4] is Aspergillus niger. Briefly: Antifungal activity against Aspergillus niger at 100 ug/disc after 24 hrs by disc diffusion method. In kind it is functional. As to conditions: read-out: DIZ. Put shortly: (§3)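 Paper disc diffusion on autoclaved Mueller-Hinton agar poured 5 mm deep. Agar was swab-inoculated with 10⁵ CFU/mL suspension (0.5 McFarland). Discs 6.25 mm across were soaked in compound solution in DMSO (3.12–100 µg/mL) and plates incubated 24 h at (37 ± 1) °C. Read-out was inhibition zone (mm). DMSO control disc; ciprofloxacin or ketoconazole reference, 100 µg/disc. Mean of three independent experiments.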

The test system of assay [5] is Pseudomonas aeruginosa. Briefly: Antibacterial activity against Pseudomonas aeruginosa at 100 ug/disc after 24 hrs by disc diffusion method. In kind it is functional. As to conditions: read-out: DIZ. Summed up: as §3
Assay [6] deals with Bacillus cereus. Briefly: Antibacterial activity against Bacillus cereus at 100 ug/disc after 24 hrs by disc diffusion method. In kind it is functional. As to conditions: read-out: DIZ. Summed up: as §3
Assay [7] concerns Proteus vulgaris. Briefly: Antibacterial activity against Proteus vulgaris at 100 ug/disc after 24 hrs by disc diffusion method. In kind it is functional. As to conditions: read-out: DIZ. Summed up: as §3
Assay [8] has as its system Candida albicans. Briefly: Antifungal activity against Candida albicans at 100 ug/disc after 24 hrs by disc diffusion method. In kind it is functional. As to conditions: read-out: DIZ. Summed up: as §3
Assay [9] concerns Pseudomonas aeruginosa. Briefly: Antibacterial activity against Pseudomonas aeruginosa […] after 24 hrs by agar streak dilution method. In kind it is functional.
For assay [10], the system named is Aspergillus fumigatus. Briefly: Antifungal activity against Aspergillus fumigatus after 48 hrs by agar streak dilution method. In kind it is functional. Put shortly:
as §2

The subject of assay [11] is Escherichia coli. Briefly: Antibacterial activity against Escherichia coli at 100 ug/disc after 24 hrs by disc diffusion method. In kind it is functional. As to conditions: read-out: DIZ. Put shortly:
as §3

Assay [12] deals with Staphylococcus aureus. Briefly: Antibacterial activity against Staphylococcus aureus at 100 ug/disc after 24 hrs by disc diffusion method. As to conditions: read-out: DIZ. In kind it is functional. Summed up:
as §3

Assay [13] relates to Salmonella typhi. Briefly: Antibacterial activity against Salmonella Typhi at 100 ug/disc after 24 hrs by disc diffusion method. In kind it is functional, Salmonella enterica subsp. enterica serovar Typhi. As to conditions: Salmonella enterica, read-out: DIZ. Summed up:
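Paper disc diffusion on Mueller-Hinton agar poured 5 mm deep; 10⁵ CFU/mL suspension (0.5 McFarland) swabbed over surface. 6.25 mm filter paper discs soaked in compound in DMSO, incubated 24 h at (37 ± 1) °C; inhibition zone diameter in mm. DMSO disc as blank; ciprofloxacin 100 µg/disc as reference. Mean of three independent experiments.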

Assay [14] relates to Salmonella typhi. Briefly: Antibacterial activity against Salmonella Typhi after 24 hrs by agar streak dilution method. In kind it is functional, Salmonella enterica subsp. enterica serovar Typhi. As to conditions: Salmonella enterica. Put shortly:
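Agar streak dilution: DMSO stock (100 µg/mL) graded into molten sterile nutrient agar, poured 4–5 mm deep and solidified. Plates carry serial dilutions spanning 3.12–100 µg/mL. Applied ~10⁵ CFU/mL suspension, then incubated 24 h at (37 ± 1) °C. MIC read as the lowest inhibitory concentration; each value is the mean of three independent experiments.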

In assay [15] the test system is Klebsiella pneumoniae. Briefly: Antibacterial activity against Klebsiella pneumoniae […] after 24 hrs by agar streak dilution method. In kind it is functional.
The subject of assay [16] is Aspergillus clavatus. Briefly: Antifungal activity against Aspergillus clavatus at 100 ug/disc after 24 hrs by disc diffusion method. In kind it is functional. As to conditions: read-out: DIZ. Summed up: as §3
Assay [17] deals with Shigella flexneri. Briefly: Antibacterial activity against Shigella flexneri at 100 ug/disc after 24 hrs by disc diffusion method. In kind it is functional. As to conditions: read-out: DIZ. Put shortly: as §3
Assay [18] concerns Aspergillus fumigatus. Briefly: Antifungal activity against Aspergillus fumigatus at 100 ug/disc after 24 hrs by disc diffusion method. In kind it is functional. As to conditions: read-out: DIZ. Summed up: as §3
The subject of assay [19] is Proteus vulgaris. Briefly: Antibacterial activity against Proteus vulgaris after 24 hrs by agar streak dilution method. In kind it is functional. Summed up: as §1
The test system of assay [20] is Escherichia coli. Briefly: Antibacterial activity against Escherichia coli after 24 hrs by agar streak dilution method. In kind it is functional. Summed up:
as §1

For assay [21], the system named is Staphylococcus aureus. Briefly: Antibacterial activity against Staphylococcus aureus after 24 hrs by agar streak dilution method. In kind it is functional. Summed up: as §1
The subject of assay [22] is Aspergillus niger. Briefly: Antifungal activity against Aspergillus niger after 48 hrs by agar streak dilution method. In kind it is functional. Put shortly: as §2
For assay [23], the system named is Candida albicans. Briefly: Antifungal activity against Candida albicans after 48 hrs by agar streak dilution method. In kind it is functional. Summed up:
as §2

The subject of assay [24] is Klebsiella pneumoniae. Briefly: Antibacterial activity against Klebsiella pneumoniae at 100 ug/disc after 24 hrs by disc diffusion method. As to conditions: read-out: DIZ. In kind it is functional. Put shortly:
as §3

SMILES strings stand for the structures. Values after ≈ are worked out from the molar mass of the structure shown.

On to `CCN1CCN(CC2SC(c3ccccc3[N+](=O)[O-])N(c3ccc(Nc4nc(Oc5cc(=O)n(C)c6ccccc56)nc(N(C)C)n4)cc3)C2=O)CC1` (configuration not stated), for which the minimum inhibitory concentration (MIC) in [1] was 50 µg/mL (≈ 67.9 µM); in [2] it was 100 µg/mL (≈ 136 µM); in assay [3], 100 µg/mL (≈ 136 µM); in [9], 100 µg/mL (≈ 136 µM); in assay [10], 100 µg/mL (≈ 136 µM); in assay [14], 100 µg/mL (≈ 136 µM). Also, the MIC in [15], in assay [19], in assay [20], in [21], in [22] and in [23] was 100 µg/mL (≈ 136 µM) in each case. Further, the zone of inhibition at 100 µg/disc in assay [4] was below 10 mm; in assay [5] it was 16 mm; in [6], 17 mm; in [7] it was 17 mm; in assay [8] it was 19 mm; in [11] it was 14 mm. Further, the zone of inhibition at 100 µg/disc in assay [12] amounted to 13 mm; in assay [13] it was 15 mm; in assay [16], 15 mm; in assay [17] it was 14 mm; in assay [18], 13 mm; in [24], 15 mm.
Regarding `CCN1CCN(CC2SC(c3ccc(O)cc3)N(c3ccc(Nc4nc(Oc5cc(=O)n(C)c6ccccc56)nc(N(C)C)n4)cc3)C2=O)CC1` (configuration not stated), the minimum inhibitory concentration (MIC) in [1] stood at 50 µg/mL (≈ 70.6 µM); in [2], 100 µg/mL (≈ 141 µM); in [3] it was 100 µg/mL (≈ 141 µM); in assay [9], 100 µg/mL (≈ 141 µM); in assay [10] it was 50 µg/mL (≈ 70.6 µM); in assay [14], 50 µg/mL (≈ 70.6 µM). Also, the MIC in [15] came out at 50 µg/mL (≈ 70.6 µM); in assay [19] it was 100 µg/mL (≈ 141 µM); in assay [20], 50 µg/mL (≈ 70.6 µM); in assay [21] it was 25 µg/mL (≈ 35.3 µM); in [22], 100 µg/mL (≈ 141 µM); in assay [23], 100 µg/mL (≈ 141 µM). The zone of inhibition at 100 µg/disc in [4] turned out to be 18 mm; in assay [5] it was 14 mm; in assay [6] it was 20 mm; in [7], 16 mm; in assay [8] it was 19 mm; in assay [11], 16 mm. In addition, the zone of inhibition at 100 µg/disc worked out at 23 mm in assay [12]; 17 mm in assay [13]; 21 mm in assay [16]; 13 mm in [17]; 21 mm in [18]; 19 mm in assay [24].
`CCN1CCN(CC2SC(c3ccc(Br)cc3)N(c3ccc(Nc4nc(Oc5cc(=O)n(C)c6ccccc56)nc(N(C)C)n4)cc3)C2=O)CC1` (configuration not stated): the minimal inhibitory concentration (MIC) in [1], in assay [2], in assay [3], in assay [9], in assay [10] and in [14] was 100 µg/mL (≈ 130 µM) each time. Moreover, the MIC in [15], in assay [19], in assay [20], in [21], in assay [22] and in assay [23] was 100 µg/mL (≈ 130 µM) throughout. In addition, the zone of inhibition at 100 µg/disc came out at 14 mm in [4]; 16 mm in assay [5]; 18 mm in assay [6]; 17 mm in assay [7]; 12 mm in assay [8]; 19 mm in [11]. The zone of inhibition at 100 µg/disc worked out at 15 mm in assay [12]; 17 mm in assay [13]; 16 mm in assay [16]; 15 mm in assay [17]; 14 mm in assay [18]; 19 mm in assay [24].
